Holding throughout (assay type): functional
Test [1] deals with Rattus norvegicus. Put plainly: Ability to lower blood pressure in the spontaneously hypertensive rat (SHR) at 100 mg/kg (p.o.). The note with it: route oral. Summed up: (§1)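 Spontaneously hypertensive rats were given a single oral dose of the compound. The read-out was the maximum fall in blood pressure, in mmHg, after that dose. A P value for significance was reported with each value.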

The species named for test [2] is Cavia porcellus. Description: Concentration needed to achieve a 75% increase in coronary blood flow in 'Langendorff', guinea pig heart (in vitro negative inotropic activity). Summed up: (§2)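 Isolated Langendorff-perfused guinea pig hearts infused with a range of drug concentrations; force (g), rate (beats/min) and coronary flow (mL/min) recorded. A linear regression of percent-control flow gives C175, the micromolar concentration raising flow to 175% of control, reported only if within the tested range. Raw data analysed by paired t tests.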

Test [3] is filed under the species Cavia porcellus. Put plainly: Concentration needed to elicit a 75% increase beyond control in coronary flow in ''Langendorff'', guinea pig heart (in vitro). Summed up: as §2
The species entered for test [4] is Cavia porcellus. Put plainly: Concentration needed to achieve a 75% increase in coronary blood flow in 'Langendorff', guinea pig heart (in vitro Negative inotropic potency). Summed up: as §2
Test [5] has as its system Rattus norvegicus. Put plainly: Ability to lower blood pressure in the spontaneously hypertensive rat (SHR) at 1 mg/kg (p.o.). The note with it: route oral. Summed up: (§3)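 Spontaneously hypertensive rats dosed orally at the stated dose; read-out is the maximum fall in blood pressure (mmHg), with significance shown as P.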
For test [6], the species on record is Oryctolagus cuniculus. Description: Inhibition of [Ca2+] influx in response to a stimulus of KCL (60 uM). Summed up: (§4)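 Test compounds at 10 μM; tension and calcium influx each expressed as % change from control, measured against KCl ([…]) or NE (10 μM) stimulus.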
For test [7], the species on record is Oryctolagus cuniculus. Put plainly: In vitro inhibition of development of isometric tension, in response to KCl (60 uM) in rabbit aorta. Summed up:
as §4

Test [8] relates to Rattus norvegicus. Put plainly: Ability to lower blood pressure in the spontaneously hypertensive rat (SHR) at 3 mg/kg (p.o.). Particulars: route oral. Summed up: as §3
For test [9], the species on record is Oryctolagus cuniculus. Put plainly: In vitro inhibition of development of isometric tension, in response to norepinephrine (NE, 10 uM) in rabbit aorta. Summed up: as §4
The species entered for test [10] is Oryctolagus cuniculus. Put plainly: Inhibition of [Ca2+] influx in response to a stimulus of norepinephrine (NE, 10 uM). Summed up: as §4
Test [11] has as its system Rattus norvegicus. Put plainly: Ability to lower blood pressure in the spontaneously hypertensive rat (SHR) at 29 mg/kg (p.o.). The note with it: route oral. Summed up: as §1
The species named for test [12] is Oryctolagus cuniculus. Put plainly: Inhibition of [Ca2+] influx in response to a stimulus of norepinephrine (NE, 10 uM) expressed as percent change from control. Summed up:
as §4

The species entered for test [13] is Oryctolagus cuniculus. Description: Inhibition of [Ca2+] influx in response to a stimulus of KCL (60 uM) expressed as percent change from control. Summed up:
as §4

Test [14] is filed under the species Oryctolagus cuniculus. Put plainly: In vitro inhibition of development of isometric tension, in response to norepinephrine (NE, 10 uM) in rabbit aorta expressed as percent change from control. Summed up: as §4
For test [15], the species on record is Oryctolagus cuniculus. Put plainly: In vitro inhibition of development of isometric tension, in response to KCl (60 uM) in rabbit aorta expressed as percent change from control. Summed up: as §4
The test system of test [16] is Rattus norvegicus. Put plainly: Ability to lower blood pressure in the spontaneously hypertensive rat (SHR) at 10 mg/kg (p.o.). Particulars: route oral. Summed up:
as §3

The test system of test [17] is Rattus norvegicus. Description: Ability to lower blood pressure in the spontaneously hypertensive rat (SHR) at 30 mg/kg (p.o.). The note with it: route oral. Summed up:
as §1

For `COc1ccc(C#Cc2ccccc2)c(CCCN(C)CCc2ccc(OC)c(OC)c2)c1`, in test [1], the “Max fall in blood pressure” value amounted to 62 mmHg. For the same compound, the “Contractile force, % of control” value in test [2] was determined as 85%. Besides, in test [3], the C175 was 3 µM. The “P (Ei)” value in test [4] was less than 0.05.
`CCCCC#Cc1ccc(OC)cc1CCCN(C)CCc1ccc(OC)c(OC)c1`: in test [1], the “Max fall in blood pressure” value was 35 mmHg. Moreover, the “Contractile force, % of control” value in [2] was 100%. In test [3], this compound displayed a C175 of 0.2 µM. Further, the “P (Ei)” value in test [4] is more than 0.5.
Regarding `COc1ccc(C#Cc2ccccc2)c(CC(C)N(C)CCc2ccc(OC)c(OC)c2)c1` (stereo not drawn), the “Max fall in blood pressure” value in test [5] stood at 53 mmHg. For the same compound, in test [2], the “Contractile force, % of control” value turned out to be 70%. For the same compound, the C175 in test [3] was 0.025 µM. For the same compound, the “P (Ei)” value in test [4] is less than 0.05.
For `COc1ccc(C#Cc2ccccc2)c(CC(C)NCCc2ccc(Cl)c(Cl)c2)c1` (stereo not drawn), the Change in [6] is -21%; in test [7] it was -20%; in test [9] it was -5%; in test [10], -23%. In addition, the “Max fall in blood pressure” value in test [8] is listed as 43 mmHg. The “Contractile force, % of control” value in test [2] was determined as 115%. This compound showed a C175 in [3] of 0.006 µM. The “P (Ei)” value in [4] came to 0.205.
As for `COc1ccc(C#Cc2ccc([S+](C)[O-])cc2)c(CC(C)N(C)CCc2ccc(OC)c(OC)c2)c1` (stereo not drawn), the “Max fall in blood pressure” value in [11] came out at 29 mmHg. For the same compound, the “Contractile force, % of control” value in test [2] was 10%. In [3], the C175 was determined as 3 µM. For the same compound, the “P (Ei)” value in test [4] is recorded as less than 0.001.
In the case of `COc1cc(CCN(C)C(C)Cc2cc(OC)ccc2C#Cc2ccccc2)cc(OC)c1` (stereo not drawn), the Change in test [6] is given as -41%; in test [7], -68%; in [9], -22%; in test [10] it was -10%. Besides, in test [8], the “Max fall in blood pressure” value worked out at 66 mmHg. In addition, the “Contractile force, % of control” value in test [2] came out at 100%. The compound also came in with a C175 in test [3] of 0.0025 µM. In test [4], the “P (Ei)” value is 0.5.
Regarding `COc1cc(CCNC(C)Cc2cc(OC)ccc2C#Cc2ccccc2)cc(OC)c1` (stereo not drawn), the Change was -23% in [12], -42% in test [13], -13% in test [14] and -15% in [15]. In test [16], the “Max fall in blood pressure” value is listed as 36 mmHg. Moreover, the “Contractile force, % of control” value in [2] is 120%. The compound further registered a C175 in test [3] of 0.00075 µM. The “P (Ei)” value in test [4] came out at 0.026.
Consider `COc1ccc(CCN(C)CCCC(C#N)(c2ccc(OC)c(OC)c2)C(C)C)cc1OC` (stereo not drawn) [VERAPAMIL], for which the Change in test [6] is recorded as -30%; in test [7], -89%; in test [9], -18%; in test [10] it was -22%. The “Max fall in blood pressure” value in test [17] is given as 67 mmHg. Also, the “Contractile force, % of control” value in test [2] stood at 35%. In test [3], the C175 amounted to 0.1 µM. Moreover, the “P (Ei)” value in [4] is less than 0.001.
`COc1ccc(C#Cc2ccccc2)c(CC(C)NCCc2ccc(OC)c(OC)c2)c1` (stereo not drawn): the Change in [6] was -46%; in test [7], -68%; in test [9], -45%; in test [10], -27%. Further, the “Max fall in blood pressure” value in test [8] was found to be 37 mmHg. In addition, the “Contractile force, % of control” value in test [2] worked out at 95%. In [3], this compound yielded a C175 of 0.027 µM. Further, the “P (Ei)” value in test [4] is reported as more than 0.5.
In the case of `COc1ccc(C#Cc2ccccc2)c(CC(C)N(C)CCc2ccc(Cl)c(Cl)c2)c1` (stereo not drawn), the “Max fall in blood pressure” value in test [5] came out at 67 mmHg. In [2], the “Contractile force, % of control” value was 90%. Moreover, the C175 in test [3] stood at 0.004 µM. In test [4], the “P (Ei)” value is more than 0.5.
For `COc1ccc(C#Cc2ccccc2)c(CCC(C)N(C)CCc2ccc(OC)c(OC)c2)c1` (stereo not drawn), the Change in [6] is recorded as -42%; in [7], -71%; in test [9] it was -47%; in test [10], -34%. For the same compound, the “Max fall in blood pressure” value in [17] came out at 40 mmHg. The “Contractile force, % of control” value in test [2] was 135%. The C175 in test [3] turned out to be 0.025 µM. The “P (Ei)” value in test [4] came out at 0.055.
